Reference: ChEMBL document CHEMBL3352738, “A new phenylpropanoid and an alkylglycoside from Piper retrofractum leaves with their antioxidant and α-glucosidase inhibitory activity” (Bioorg Med Chem Lett, 2014)

Key:
[1] = Antioxidant activity assessed as trolox equivalent of AAPH radical scavenging activity at 10 uM after 2 mins by ORAC-RCoo assay; assay type: physicochemical
How it was run: (§1)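 Peroxyl radical scavenging was measured by the oxygen radical absorbance capacity (ORAC) assay, with Trolox as the positive control. Values are reported as Trolox equivalents (TE).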

[2] = Antioxidant activity assessed as […] reduction power at 1 uM after 1 hr by cupric ion reducing antioxidant capacity assay; assay type: physicochemical
[3] = Inhibition of alpha-glucosidase (unknown origin) using 3 mM p-NPG solution at 50 uM relative to control; details: Rattus norvegicus
[4] = Antioxidant activity assessed as trolox equivalent of AAPH radical scavenging activity at 1 uM after 2 mins by ORAC-RCoo assay; assay type: physicochemical; how it was run: as §1
[5] = Metal chelating activity of the compound assessed as Cu2+ chelating activity at 10 uM by fluorescence assay relative to control; assay type: physicochemical
[6] = Antioxidant activity assessed as […] reduction power at 10 uM after 1 hr by cupric ion reducing antioxidant capacity assay; assay type: physicochemical

| Activity [1] | Activity [2] | inhibition [3] | Activity [4] | Activity [5] | Activity [6] | SMILES |
| --- | --- | --- | --- | --- | --- | --- |
| 1.83 µM | 0.41 µM | 12% | 0.18 µM | 22.39% | 0.69 µM | OC[C@H]1O[C@@H](OCc2ccccc2)[C@H](O)[C@@H](O)[C@@H]1O |
| 1.65 µM | 0.21 µM | 4.6% | 0.21 µM | 21.42% | 0.63 µM | COc1cc(O[C@@H]2O[C@H](CO)[C@@H](O)[C@H](O)[C@H]2O)ccc1O [TACHIOSIDE] |
| 1.61 µM | 0.46 µM | 7.93% | 0.15 µM | 19.3% | 0.84 µM | OC[C@@]1(O)CO[C@@H](OC[C@H]2O[C@@H](OCc3ccccc3)[C@H](O)[C@@H](O)[C@@H]2O)[C@@H]1O |
| 28.2 µM | 9.01 µM | – | 3.59 µM | 25% | 43.82 µM | COc1cc(C[C@@H](O)CO)ccc1O |
| 1.71 µM | 0.32 µM | 7.02% | 0.17 µM | 21.8% | 0.65 µM | C=CCc1ccc(O[C@@H]2O[C@H](CO)[C@@H](O)[C@H](O)[C@H]2O)c(O[C@@H]2O[C@H](CO)[C@@H](O)[C@H](O)[C@H]2O)c1 |
| 0.92 µM | 0.21 µM | 6.9% | 0.12 µM | 20.5% | 0.34 µM | CC1=CC(=O)CC(C)(C)[C@@]1(O)CC[C@@H](C)O[C@@H]1O[C@H](CO)[C@@H](O)[C@H](O)[C@H]1O |
| 2.88 µM | 0.29 µM | 11.7% | 0.55 µM | 24.21% | 0.96 µM | COc1cc(C[C@@H](O)CO)ccc1O[C@@H]1O[C@H](CO)[C@@H](O)[C@H](O)[C@H]1O |
| 2.26 µM | 0.17 µM | 8.54% | 0.48 µM | 20.58% | 0.59 µM | CCCCC[C@H](C)O[C@@H]1O[C@H](CO[C@@H]2OC[C@@H](O)[C@H](O)[C@H]2O)[C@@H](O)[C@H](O)[C@H]1O |
| 3.07 µM | 0.34 µM | 8.62% | 1.04 µM | 19.63% | 1.13 µM | CCCCC[C@H](C)O[C@@H]1O[C@H](CO[C@@H]2OC[C@](O)(CO)[C@H]2O)[C@@H](O)[C@H](O)[C@H]1O |
| 3.64 µM | 0.18 µM | – | 0.62 µM | 18.04% | 1.68 µM | CCCCO[C@@H]1O[C@H](CO)[C@@H](O)[C@H](O)[C@H]1O |
| 2.13 µM | 0.27 µM | 7.49% | 0.31 µM | 21.67% | 0.63 µM | CC(C)O[C@@H]1O[C@H](CO[C@@H]2OC[C@@H](O)[C@H](O)[C@H]2O)[C@@H](O)[C@H](O)[C@H]1O |
| 16.26 µM | 1.55 µM | 9.08% | 2.55 µM | 20.48% | 22.77 µM | C=CCc1ccc(O)c(O)c1 [HYDROXYCHAVICOL] |
| 1.79 µM | 0.29 µM | 7.31% | 0.22 µM | 20.97% | 0.54 µM | CC(C)O[C@@H]1O[C@H](CO)[C@@H](O)[C@H](O)[C@H]1O |
